pIC50: −log10 of the molar value.
Key:
Format in all cases: functional, cell-based
[1] = test system: MGC-803; experiment: Cytotoxicity against human MGC-803 cells expressing mutant type p53 assessed as reduction in cell viability preincubated for 48 hrs and measured after 4 hrs by MTT assay
[2] = test system: T-24; experiment: Cytotoxicity against human T-24 cells […] assessed as reduction in cell viability preincubated for 48 hrs and measured after 4 hrs by MTT assay
[3] = test system: PC-3; experiment: Cytotoxicity against human PC-3 cells assessed as reduction in cell viability preincubated for 48 hrs and measured after 4 hrs by MTT assay
[4] = test system: DU-145; experiment: Cytotoxicity against human DU145 cells expressing mutant type p53 assessed as reduction in cell viability preincubated for 48 hrs and measured after 4 hrs by MTT assay
Method in brief: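 MTT assay. Cells grown in DMEM (T24, MGC-803, A549, HL-7702), RPMI-1640 (DU145) or DMEM-F12 (PC-3), each with 10% FBS. Exposed to 1.25–20 µM in medium with 1% DMSO for 48 h, then MTT for 4 h. Formazan dissolved in DMSO and read at 570 nm. Five wells per concentration; means ± SD of independent repeats.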

[5] = test system: A549; experiment: Cytotoxicity against human A549 cells expressing wild type p53 assessed as reduction in cell viability preincubated for 48 hrs and measured after 4 hrs by MTT assay
[6] = test system: L02; experiment: Cytotoxicity against human HL-7702 cells expressing wild type p53 assessed as reduction in cell viability preincubated for 48 hrs and measured after 4 hrs by MTT assay

SMILES	pIC50 [1]	pIC50 [2]	pIC50 [3]	pIC50 [4]	pIC50 [5]	pIC50 [6]
Clc1ccc2nc(/C=C/c3ccc4c(c3)OCO4)nc(NCCN3CCCCC3)c2c1	4.83	5.04	< 4.00	< 4.00	< 4.00	< 4.00
Clc1ccc2nc(/C=C/c3ccc4c(c3)OCO4)nc(NCCN3CCOCC3)c2c1	< 4.00	4.42	< 4.00	< 4.00	< 4.00	< 4.00
COc1ccc(/C=C/c2nc(NCCCCN)c3ccccc3n2)cc1OC	4.15	4.51	< 4.00	< 4.00	< 4.00	< 4.00
CCN(CC)CCCNc1nc(/C=C/c2ccc([N+](=O)[O-])cc2)nc2ccccc12	5.08	5.27	4.81	4.91	< 4.00	5.28
CCN(CC)CCCNc1nc(/C=C/c2ccc(OC)c(OC)c2)nc2ccc(Cl)cc12	5.07	5.45	5.20	5.27	< 4.00	5.29
CCN(CC)CCNc1nc(/C=C/c2ccc3c(c2)OCO3)nc2ccc(Cl)cc12	4.95	5.09	4.85	5.12	< 4.00	4.80
NCCCCNc1nc(/C=C/c2ccc3c(c2)OCO3)nc2ccc(Cl)cc12	4.99	5.25	< 4.00	4.30	5.01	< 4.00
COc1ccc(/C=C/c2nc(NCCN(C(C)C)C(C)C)c3ccccc3n2)cc1OC	4.81	5.19	4.69	4.82	4.41	< 4.00
CCN(CC)CCNc1nc(/C=C/c2ccc3c(c2)OCO3)nc2ccccc12	5.01	5.06	4.47	4.79	4.33	4.68
O=[N+]([O-])c1ccc(/C=C/c2nc(NCCN3CCOCC3)c3cc(Cl)ccc3n2)cc1	< 4.00	< 4.00	< 4.00	< 4.00	< 4.00	< 4.00
NCCCCNc1nc(/C=C/c2ccc3c(c2)OCO3)nc2ccccc12	4.61	4.39	< 4.00	< 4.00	< 4.00	< 4.00
COc1ccc(/C=C/c2nc(NCCN(C)C)c3cc(Cl)ccc3n2)cc1OC	4.93	4.92	4.63	4.75	4.67	4.09
COc1ccc(/C=C/c2nc(NCCN3CCOCC3)c3cc(Cl)ccc3n2)cc1OC	< 4.00	4.04	< 4.00	< 4.00	< 4.00	< 4.00
CCN(CC)CCNc1nc(/C=C/c2ccc([N+](=O)[O-])cc2)nc2ccccc12	< 4.00	< 4.00	< 4.00	< 4.00	< 4.00	4.35
CCN(CC)CCNc1nc(/C=C/c2ccc([N+](=O)[O-])cc2)nc2ccc(Cl)cc12	5.15	4.96	< 4.00	4.91	< 4.00	< 4.00
CN(C)CCCNc1nc(/C=C/c2ccc3c(c2)OCO3)nc2ccccc12	4.86	5.06	< 4.00	4.60	< 4.00	4.84
COc1ccc(/C=C/c2nc(NCCCN(C)C)c3cc(Cl)ccc3n2)cc1OC	< 4.00	< 4.00	< 4.00	< 4.00	< 4.00	< 4.00

SMILES	pIC50 [1]	pIC50 [2]	pIC50 [3]	pIC50 [4]	pIC50 [5]	pIC50 [6]
COc1ccc(/C=C/c2nc(NCCCCN)c3cc(Cl)ccc3n2)cc1OC	4.85	5.11	< 4.00	4.70	4.30	< 4.00
COc1ccc(/C=C/c2nc(NCCN3CCOCC3)c3ccccc3n2)cc1OC	< 4.00	< 4.00	< 4.00	< 4.00	< 4.00	< 4.00
COc1ccc(/C=C/c2nc(NCCCN(C)C)c3ccccc3n2)cc1OC	< 4.00	4.05	< 4.00	< 4.00	< 4.00	< 4.00
CC(C)N(CCNc1nc(/C=C/c2ccc([N+](=O)[O-])cc2)nc2ccc(Cl)cc12)C(C)C	4.76	4.25	< 4.00	< 4.00	< 4.00	< 4.00
CN(C)CCCNc1nc(/C=C/c2ccc3c(c2)OCO3)nc2ccc(Cl)cc12	4.76	5.09	< 4.00	< 4.00	< 4.00	< 4.00
COc1ccc(/C=C/c2nc(NCCN3CCCCC3)c3cc(Cl)ccc3n2)cc1OC	4.87	5.12	4.67	4.76	< 4.00	4.86
CN(C)CCNc1nc(/C=C/c2ccc3c(c2)OCO3)nc2ccc(Cl)cc12	5.02	5.02	< 4.00	< 4.00	< 4.00	< 4.00
CCN(CC)CCNc1nc(/C=C/c2ccc(OC)c(OC)c2)nc2ccccc12	< 4.00	4.52	4.30	4.50	< 4.00	< 4.00
CCN(CC)CCCNc1nc(/C=C/c2ccc3c(c2)OCO3)nc2ccccc12	< 4.00	< 4.00	< 4.00	< 4.00	< 4.00	< 4.00
C(=C\c1nc(NCCN2CCOCC2)c2ccccc2n1)/c1ccc2c(c1)OCO2	< 4.00	< 4.00	< 4.00	< 4.00	< 4.00	< 4.00
CN(C)CCNc1nc(/C=C/c2ccc([N+](=O)[O-])cc2)nc2ccc(Cl)cc12	5.33	5.16	5.10	5.17	< 4.00	4.15
CN(C)CCNc1nc(/C=C/c2ccc([N+](=O)[O-])cc2)nc2ccccc12	4.84	5.05	4.29	4.80	4.47	4.75
NCCCCNc1nc(/C=C/c2ccc([N+](=O)[O-])cc2)nc2ccc(Cl)cc12	5.04	5.25	< 4.00	< 4.00	5.00	< 4.00
C(=C\c1nc(NCCN2CCCCC2)c2ccccc2n1)/c1ccc2c(c1)OCO2	4.97	5.20	4.92	5.07	4.40	5.00
O=[N+]([O-])c1ccc(/C=C/c2nc(NCCN3CCOCC3)c3ccccc3n2)cc1	< 4.00	< 4.00	< 4.00	< 4.00	< 4.00	< 4.00
CCN(CC)CCCNc1nc(/C=C/c2ccc([N+](=O)[O-])cc2)nc2ccc(Cl)cc12	5.13	5.15	5.16	5.09	4.12	4.82
